Experimental data taken from article PMC5621377 (Clinical cancer research : an official journal of the …, 2016).

System: patients with Rb+ advanced solid tumors or lymphomas
Test: Safety assessments, adverse events
Assay type: in vivo, human
Summary of the method: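 Oral test compound given daily 3-weeks-on/1-week-off in 28-day cycles, with doses escalated by a Bayesian logistic regression model with overdose control. Safety assessments, including ECGs, were done at baseline and at regular intervals. AEs were graded by CTCAE v4.0 and classed as suspected related to treatment. All patients dosed at least once were included; summaries were descriptive per dose level.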

[1] = 400 mg 3-weeks-on/1-week-off, n = 5
[2] = 600 mg 3-weeks-on/1-week-off, n = 67
[3] = 600 mg continuous dosing, n = 7
[4] = 750 mg 3-weeks-on/1-week-off, n = 14

Question: `CN(C)C(=O)c1cc2cnc(Nc3ccc(N4CCNCC4)cn3)nc2n1C1CCCC1` [ribociclib] was tested. Which “Nausea, Grade All, AE suspected related to study treatment” value (shortened to “Nausea, Grade All, AE suspected related”) [1] did it give?
Answer: The value was 1 (20) n (%).

Question: What about the “Neutropenia, Grade 3/4, AE suspected related to study treatment” value [1] of the same compound?
Answer: The value was 1 (20) n (%).

Question: What about the “Neutropenia, Grade All, AE suspected related to study treatment” value (shortened to “Neutropenia, Grade All”) [1] of the same compound?
Answer: The value was 2 (40) n (%).

Question: And the “Thrombocytopenia, Grade 3/4, AE suspected related to study treatment” value [1]?
Answer: The value was 0 n (%).

Question: What about the “Thrombocytopenia, Grade All, AE suspected related to study treatment” value (“Thrombocytopenia, Grade All” below) [1] of the same compound?
Answer: Its value is 1 (20) n (%).

Question: And the “Vomiting, Grade 3/4, AE suspected related to study treatment” value [1]?
Answer: The value was 0 n (%).

Question: What about the “Vomiting, Grade All, AE suspected related to study treatment” value (shortened to “Vomiting, Grade All”) [1] of the same compound?
Answer: The value was 2 (40) n (%).

Question: And the “Anemia, Grade 3/4, AE suspected related to study treatment” value (“Anemia, Grade 3/4, AE suspected related” for short) [2]?
Answer: The value was 2 (3) n (%).

Question: And the “Anemia, Grade All, AE suspected related to study treatment” value (from here on “Anemia, Grade All, AE suspected related”) [2]?
Answer: The value was 19 (28) n (%).

Question: What about the “Appetite decreased, Grade 3/4, AE suspected related to study treatment” value [2] of the same compound?
Answer: The value was 0 n (%).

Question: What about the “Appetite decreased, Grade All, AE suspected related to study treatment” value (from here on “Appetite decreased, Grade All”) [2] of the same compound?
Answer: The value was 5 (7) n (%).

Question: And the “Blood creatinine increased, Grade 3/4, AE suspected related to study treatment” value [2]?
Answer: Its value is 0 n (%).

Question: What about the “Blood creatinine increased, Grade All, AE suspected related to study treatment” value (“Blood creatinine increased, Grade All” below) [2] of the same compound?
Answer: Its value is 4 (6) n (%).

Question: And the “Diarrhea, Grade 3/4, AE suspected related to study treatment” value [2]?
Answer: The value was 2 (3) n (%).

Question: And the “Diarrhea, Grade All, AE suspected related to study treatment” value (shortened to “Diarrhea, Grade All”) [2]?
Answer: Its value is 18 (27) n (%).

Question: What about the “Fatigue, Grade 3/4, AE suspected related to study treatment” value (shortened to “Fatigue, Grade 3/4, AE suspected related”) [2] of the same compound?
Answer: The value was 2 (3) n (%).

Question: And the “Fatigue, Grade All, AE suspected related to study treatment” value (“Fatigue, Grade All, AE suspected related” below) [2]?
Answer: The value was 22 (33) n (%).

Question: What about the “Leukopenia, Grade 3/4, AE suspected related to study treatment” value [2] of the same compound?
Answer: Its value is 13 (19) n (%).

Question: And the “Leukopenia, Grade All, AE suspected related to study treatment” value (from here on “Leukopenia, Grade All”) [2]?
Answer: The value was 31 (46) n (%).

Question: And the “Lymphopenia, Grade 3/4, AE suspected related to study treatment” value [2]?
Answer: Its value is 12 (18) n (%).

Question: What about the “Lymphopenia, Grade All, AE suspected related to study treatment” value (“Lymphopenia, Grade All” below) [2] of the same compound?
Answer: Its value is 15 (22) n (%).

Question: And the “Nausea, Grade 3/4, AE suspected related to study treatment” value (“Nausea, Grade 3/4, AE suspected related” below) [2]?
Answer: The value was 1 (1) n (%).

Question: And the “Nausea, Grade All, AE suspected related” value [2]?
Answer: The value was 30 (45) n (%).

Question: And the “Neutropenia, Grade 3/4, AE suspected related to study treatment” value [2]?
Answer: The value was 19 (28) n (%).

Question: And the “Neutropenia, Grade All” value [2]?
Answer: Its value is 31 (46) n (%).

Question: What about the “Thrombocytopenia, Grade 3/4, AE suspected related to study treatment” value [2] of the same compound?
Answer: The value was 6 (9) n (%).

Question: What about the “Thrombocytopenia, Grade All” value [2] of the same compound?
Answer: Its value is 23 (34) n (%).

Question: What about the “Vomiting, Grade 3/4, AE suspected related to study treatment” value [2] of the same compound?
Answer: Its value is 0 n (%).

Question: What about the “Vomiting, Grade All” value [2] of the same compound?
Answer: Its value is 17 (25) n (%).

Question: And the “Anemia, Grade 3/4, AE suspected related” value [3]?
Answer: Its value is 0 n (%).

Question: And the “Anemia, Grade All, AE suspected related” value [3]?
Answer: The value was 2 (29) n (%).

Question: And the “Appetite decreased, Grade 3/4, AE suspected related to study treatment” value [3]?
Answer: The value was 0 n (%).

Question: And the “Appetite decreased, Grade All” value [3]?
Answer: Its value is 0 n (%).

Question: What about the “Blood creatinine increased, Grade 3/4, AE suspected related to study treatment” value [3] of the same compound?
Answer: Its value is 0 n (%).

Question: What about the “Blood creatinine increased, Grade All” value [3] of the same compound?
Answer: The value was 1 (14) n (%).

Question: What about the “Diarrhea, Grade 3/4, AE suspected related to study treatment” value [3] of the same compound?
Answer: Its value is 0 n (%).

Question: What about the “Diarrhea, Grade All” value [3] of the same compound?
Answer: The value was 0 n (%).

Question: What about the “Fatigue, Grade 3/4, AE suspected related” value [3] of the same compound?
Answer: Its value is 1 (14) n (%).

Question: And the “Fatigue, Grade All, AE suspected related” value [3]?
Answer: The value was 5 (71) n (%).

Question: What about the “Leukopenia, Grade 3/4, AE suspected related to study treatment” value [3] of the same compound?
Answer: Its value is 5 (71) n (%).

Question: And the “Leukopenia, Grade All” value [3]?
Answer: The value was 6 (86) n (%).

Question: What about the “Lymphopenia, Grade 3/4, AE suspected related to study treatment” value [3] of the same compound?
Answer: The value was 2 (29) n (%).

Question: What about the “Lymphopenia, Grade All” value [3] of the same compound?
Answer: Its value is 3 (43) n (%).

Question: And the “Nausea, Grade 3/4, AE suspected related” value [3]?
Answer: The value was 0 n (%).

Question: And the “Nausea, Grade All, AE suspected related” value [3]?
Answer: The value was 3 (43) n (%).

Question: What about the “Neutropenia, Grade 3/4, AE suspected related to study treatment” value [3] of the same compound?
Answer: The value was 5 (71) n (%).

Question: What about the “Neutropenia, Grade All” value [3] of the same compound?
Answer: Its value is 6 (86) n (%).

Question: What about the “Thrombocytopenia, Grade 3/4, AE suspected related to study treatment” value [3] of the same compound?
Answer: Its value is 0 n (%).

Question: And the “Thrombocytopenia, Grade All” value [3]?
Answer: Its value is 2 (29) n (%).

Question: And the “Vomiting, Grade 3/4, AE suspected related to study treatment” value [3]?
Answer: Its value is 0 n (%).

Question: What about the “Vomiting, Grade All” value [3] of the same compound?
Answer: The value was 2 (29) n (%).

Question: And the “patients with asymptomatic QTcF prolongation” value (600 mg/day (RDE))?
Answer: Its value is 9%.

Question: And the “Anemia, Grade 3/4, AE suspected related” value [4]?
Answer: The value was 1 (7) n (%).

Question: What about the “Anemia, Grade All, AE suspected related” value [4] of the same compound?
Answer: Its value is 3 (21) n (%).

Question: And the “Appetite decreased, Grade 3/4, AE suspected related to study treatment” value [4]?
Answer: Its value is 0 n (%).

Question: And the “Appetite decreased, Grade All” value [4]?
Answer: The value was 3 (21) n (%).

Question: What about the “Blood creatinine increased, Grade 3/4, AE suspected related to study treatment” value [4] of the same compound?
Answer: The value was 0 n (%).

Question: What about the “Blood creatinine increased, Grade All” value [4] of the same compound?
Answer: The value was 3 (21) n (%).

Question: What about the “Diarrhea, Grade 3/4, AE suspected related to study treatment” value [4] of the same compound?
Answer: The value was 0 n (%).

Question: And the “Diarrhea, Grade All” value [4]?
Answer: Its value is 4 (29) n (%).

Question: And the “Fatigue, Grade 3/4, AE suspected related” value [4]?
Answer: The value was 0 n (%).

Question: What about the “Fatigue, Grade All, AE suspected related” value [4] of the same compound?
Answer: Its value is 5 (36) n (%).

Question: What about the “Leukopenia, Grade 3/4, AE suspected related to study treatment” value [4] of the same compound?
Answer: The value was 0 n (%).

Question: What about the “Leukopenia, Grade All” value [4] of the same compound?
Answer: Its value is 6 (43) n (%).

Question: And the “Lymphopenia, Grade 3/4, AE suspected related to study treatment” value [4]?
Answer: The value was 1 (7) n (%).

Question: What about the “Lymphopenia, Grade All” value [4] of the same compound?
Answer: The value was 6 (43) n (%).

Question: What about the “Nausea, Grade 3/4, AE suspected related” value [4] of the same compound?
Answer: The value was 1 (7) n (%).

Question: And the “Nausea, Grade All, AE suspected related” value [4]?
Answer: The value was 8 (57) n (%).

Question: What about the “Neutropenia, Grade 3/4, AE suspected related to study treatment” value [4] of the same compound?
Answer: The value was 5 (36) n (%).

Question: What about the “Neutropenia, Grade All” value [4] of the same compound?
Answer: The value was 8 (57) n (%).

Question: What about the “Thrombocytopenia, Grade 3/4, AE suspected related to study treatment” value [4] of the same compound?
Answer: Its value is 3 (21) n (%).

Question: And the “Thrombocytopenia, Grade All” value [4]?
Answer: The value was 5 (36) n (%).

Question: What about the “Vomiting, Grade 3/4, AE suspected related to study treatment” value [4] of the same compound?
Answer: Its value is 0 n (%).

Question: What about the “Vomiting, Grade All” value [4] of the same compound?
Answer: The value was 4 (29) n (%).
